Series [1] in a line: Cytotoxicity against African green monkey Vero cells after 24 hrs by MTT assay. It is filed as cell-based. Particulars: chlorocebus sabaeus. The method, boiled down: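 Confluent Vero cells were trypsinized and resuspended in MEM with 10% FBS, seeded in 96-well plates and held 24 h at 37 °C, 5% CO2. Compounds at various concentrations were added (DMSO control) for 24 h. MTT was added for 2 h, then SDS-HCl overnight at 24 °C. A540 was read and viability taken relative to control cells. Triplicate; CC50 derived.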
(Tetrazolium dyes change colour on reduction, which living cells bring about.)

Series [2] has as its system Plasmodium berghei. Nature of the series: Antiplasmodial activity against Plasmodium berghei infected in CD1 mouse assessed as reduction in parasitemia at 50 mg/kg, po administered for 4 days measured on day 4 relative to vehicle-treated control. Format: functional. Also on record: scale not given: the % may be the effect or the level left. The method in brief: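 P. berghei ANKA was passaged ip (0.2 mL saline-diluted blood) through groups of female CD1 mice until infection stabilized. Four-day suppression test: oral 50 mg/kg every 24 h on days 0–4 post-inoculation (n = 5, in duplicate). Vehicle control was 0.2 mL gum arabic orally. Parasitemia was read from tail blood on day 4 and inhibition calculated against the control group. Survival time was also recorded.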

The subject of series [3] is Plasmodium berghei. Nature of the series: Antiplasmodial activity against Plasmodium berghei infected in CD1 mouse assessed as survival time at 50 mg/kg, po administered for 4 days measured on day 4 relative to vehicle-treated control. Format: functional. The method, boiled down:
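P. berghei ANKA was passaged by ip injection of 0.2 mL saline-diluted blood from donor mice at about 30% parasitaemia until the infection was stable. In a 4-day suppression test, mice received 50 mg/kg orally every 24 h on days 0–4 post-inoculation (n = 5, in duplicate), with 0.2 mL Arabic gum orally as control. Survival time was recorded against untreated mice, and mice without parasitaemia on day 30 counted as cured.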

Series [4] concerns Trypanosoma cruzi. Put plainly: Antimicrobial activity against bloodstream trypomastigote stage of Trypanosoma cruzi INC-5 after 24 hrs by Brener method. Format: functional. Particulars: INC-5, 24 h.
In series [5] the test system is Leishmania mexicana. Put plainly: Inhibition of DHFR in promastigote stage of Leishmania mexicana at 3 to 8 uM after 24 hrs in presence of folinic acid/folic acid/ferulic acid. The method, boiled down: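 L. mexicana MHOM/BZ/61/M379 promastigotes, 10^6 in log phase, were incubated with folinic acid, folic acid or ferulic acid at 20, 40, 60, 80 or 100. Cells were washed, resuspended in PBS and held 1 h at room temperature, then pelleted and resuspended in culture medium in 24-well plates. Compound was added and plates incubated 24 h. Percentage of living parasites was determined.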

Series [6] deals with Leishmania mexicana. Put plainly: Antimicrobial activity against Leishmania mexicana MHOM/BZ/61/M379 after 24 hrs by haemocytometry. Format: functional. Particulars: MHOM/BZ/61/M379, 24 h.
For series [7], the system named is Trypanosoma cruzi. Put plainly: Antimicrobial activity against bloodstream trypomastigote stage of Trypanosoma cruzi NINOA after 24 hrs by Brener method. Format: functional.
The nature of series [8]: Antioxidant activity assessed as inhibition of ABTS free radical scavenging activity after 10 mins by spectrophotometry relative to control. It is filed as physicochemical. The method, boiled down: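 ABTS (7 mM) and potassium persulfate (2.45 mM), final concentrations in water, mixed and kept in the dark at room temperature for 16 h to form ABTS radical cation. Diluted in water to A734 of 1.00. Compounds or Trolox standards added (final 0–20). Absorbance read 10 min after mixing. IC50 is 50% radical scavenging, relative uncertainty under five percent.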

For series [9], the system named is Leishmania mexicana. To be noted: MHOM/BZ/61/M379.

Activity calls are given as the source filed them. The calls are words filed in the database; no cut-off is given here. Bounds are passed on as bounds.

The term CC50 denotes the concentration that lowers cell viability or growth by half. The compound `CCc1nc(N)nc(N)c1-c1ccc(Cl)cc1` [PYRIMETHAMINE] had a cytotoxic concentration (CC50) at 24 h in series [1] of 122 µM. Further, in the series on Plasmodium berghei [2], the Activity came to 100%. In addition, the Survival with Plasmodium berghei [3] is more than 23 days.

In general, LC50 refers to the concentration that kills 50% of the test population. The term IC50 denotes the concentration that inhibits the measured activity by half. Take `CCN(Cc1ccc(OC(F)(F)F)cc1)c1ccc2nc(N)nc(N)c2c1`: in [1], the CC50 at 24 h is more than 200 µM. Also, the values for the LC50 in the series on Trypanosoma cruzi [4], in the series on Leishmania mexicana [6] and in the series with Trypanosoma cruzi [7] were 43.8 µM, 3.06 µM and 6.28 µM, respectively. The inhibition entry in the series on Leishmania mexicana [5] is “Active”. Also, in series [8], the half-inhibitory concentration (IC50) amounted to 7.36 µM. Besides, the Activity in the series with Plasmodium berghei [2] is on record as 100%. Moreover, in the series with Plasmodium berghei [3], the Survival was more than 23 days.

In series [1], `Nc1nc(N)c2cc(N(Cc3ccc(OC(F)(F)F)cc3)Cc3ccc(OC(F)(F)F)cc3)ccc2n1` had a CC50 at 24 h of more than 200 µM. Besides, the LC50 came out at 29.2 µM with Trypanosoma cruzi [4], 4.93 µM with Leishmania mexicana [6] and 35 µM with Trypanosoma cruzi [7]. For the same compound, the IC50 in series [8] was determined as 33.9 µM. Also, the Activity with Plasmodium berghei [2] was found to be 21%. Moreover, the Survival in the series with Plasmodium berghei [3] amounted to 14 days.

Turning to `O=C(Cn1ccnc1[N+](=O)[O-])NCc1ccccc1` [BENZNIDAZOLE], the LC50 came to 690 µM with Trypanosoma cruzi [4] and 780 µM with Trypanosoma cruzi [7].

Turning to `CC1CS(=O)(=O)CCN1/N=C/c1ccc([N+](=O)[O-])o1` (stereo not drawn) [NIFURTIMOX], the CC50 at 24 h in [1] was determined as 163 µM.

For `O=C1O[C@H]([C@@H](O)CO)C(O)=C1O` [ASCORBIC ACID], in series [8], the IC50 amounted to 11.2 µM.

As to `Cc1c(C)c2c(c(C)c1O)CCC(C)(C(=O)O)O2` (stereo not drawn) [TROLOX], in series [8], the IC50 was 10.9 µM.

`COc1ccc(CN(Cc2ccc(OC(F)(F)F)cc2)c2ccc3nc(N)nc(N)c3c2)cc1`: the CC50 at 24 h in series [1] was more than 200 µM. The LC50 in the series with Trypanosoma cruzi [4] came to 40.7 µM; in the series on Leishmania mexicana [6], 8 µM; in the series with Trypanosoma cruzi [7] it was 17.8 µM. Besides, the IC50 in [8] was 24.5 µM. In addition, in the series with Plasmodium berghei [2], the Activity turned out to be 95.2%. Further, in the series on Plasmodium berghei [3], the Survival came out at 21 days.

Take `CN(C)CCCOc1ccc(CNc2ccc3nc(N)nc(N)c3c2)cc1`: the CC50 at 24 h in series [1] was more than 200 µM. Also, the 50% lethal concentration (LC50) in the series with Trypanosoma cruzi [4] was determined as 184 µM; with Leishmania mexicana [6] it was 65.4 µM; with Trypanosoma cruzi [7], 288 µM. Also, in series [8], the concentration for half-maximal inhibition (IC50) was found to be 6.38 µM. The Activity in the series on Plasmodium berghei [2] is 53.2%. Also, the Survival in the series on Plasmodium berghei [3] came to 12 days.

As for VITAMIN E, the IC50 in [8] was found to be 14.8 µM.

MEGLUMINE ANTIMONATE: the LC50 in the series on Leishmania mexicana [9] came out at 183 µM.

`Nc1ccc2nc(N)nc(N)c2c1` [QUINAZOLINE-2,4,6-TRIAMINE]: the half-maximal inhibitory concentration (IC50) in series [8] stood at 6.78 µM.

In the case of `COc1ccc(CN(Cc2ccc(OC)cc2)c2ccc3nc(N)nc(N)c3c2)cc1`, in series [1], the CC50 at 24 h was more than 200 µM. For the same compound, the values for the 50% lethal concentration (LC50) in the series with Trypanosoma cruzi [4], in the series on Leishmania mexicana [6] and in the series with Trypanosoma cruzi [7] were 46.5 µM, 23.1 µM and 62.6 µM, respectively. Moreover, the IC50 in series [8] was 114 µM. Besides, in the series on Plasmodium berghei [2], the Activity amounted to 0%. Besides, the Survival with Plasmodium berghei [3] was found to be 7 days.

With `Nc1nc(N)c2cc(NCc3ccc4c(c3)OCCO4)ccc2n1`, the CC50 at 24 h in series [1] was more than 200 µM. Also, the 50% lethal concentration (LC50) was found to be 72.5 µM with Trypanosoma cruzi [4], 22.4 µM with Leishmania mexicana [6] and 66.5 µM in the series on Trypanosoma cruzi [7]. Besides, the IC50 in series [8] was 6.29 µM. For the same compound, the Activity in the series on Plasmodium berghei [2] was found to be 44.2%. Further, the Survival with Plasmodium berghei [3] came out at 11 days.

As to `CCN(CC)CCCC(C)Nc1ccnc2cc(Cl)ccc12` (stereo not drawn) [CHLOROQUINE], in the series with Plasmodium berghei [2], the Activity is on record as 100%. In addition, the Survival in the series on Plasmodium berghei [3] is more than 23 days.

With `Nc1nc(N)c2cc(NCc3ccc(OC(F)(F)F)cc3)ccc2n1`, the CC50 at 24 h in series [1] was found to be 182 µM. Moreover, the LC50 worked out at 46.1 µM in the series with Trypanosoma cruzi [4], 8.08 µM in the series with Leishmania mexicana [6] and 20.6 µM with Trypanosoma cruzi [7]. Also, the inhibition result in the series with Leishmania mexicana [5] is “Active”. Besides, in [8], the IC50 worked out at 4.75 µM. In the series on Plasmodium berghei [2], the Activity amounted to 99.9%. In addition, in the series with Plasmodium berghei [3], the Survival amounted to 17 days.

Consider `COc1ccc(CNc2ccc3nc(N)nc(N)c3c2)cc1`, for which the CC50 at 24 h in [1] turned out to be 147 µM. The LC50 came to 155 µM with Trypanosoma cruzi [4], 14.6 µM with Leishmania mexicana [6] and 32.7 µM in the series with Trypanosoma cruzi [7]. Moreover, the IC50 in series [8] amounted to 5.72 µM. Further, the Activity with Plasmodium berghei [2] is 98.5%. In the series with Plasmodium berghei [3], the Survival stood at 18 days.

On to `COc1ccc(CNc2ccc3nc(NC(C)=O)nc(NC(C)=O)c3c2)cc1`, for which the CC50 at 24 h in [1] came out at 156 µM. In addition, the values for the LC50 in the series with Trypanosoma cruzi [4], with Leishmania mexicana [6] and with Trypanosoma cruzi [7] were 509 µM, 250 µM and 197 µM, respectively. The half-maximal inhibitory concentration (IC50) in series [8] worked out at 7.04 µM. The Activity in the series on Plasmodium berghei [2] is listed as 89.3%. For the same compound, in the series with Plasmodium berghei [3], the Survival came to 6 days.

The values are drawn from ChEMBL document CHEMBL3414531, “Design, synthesis and biological evaluation of quinazoline derivatives as anti-trypanosomatid and anti-plasmodial agents” (Eur J Med Chem, 2015).
